The record followed here is PubChem BioAssay.

A number with no mark means an inactive call. Results filed as inconclusive are left out. Activity calls are given as the source filed them.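 The calls were made as follows, unless noted: active = viability increase at or above a cutoff of the median across tested compounds plus 3 SD (cut at about 8.5% in these data, passing the limit was not always enough); inconclusive = some gains above the cutoff, reason not given; inactive = the rest.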

A short description of experiment [1]: S. cerevisiae growth inhibition in permissive medium (OD615), pilot counter-assay for S. cerevisiae lifespan shortening project, permissive growth control (AID 705;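 active = growth inhibition above 25% in both replicates, a cutoff set 3 SD above the mean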). To be noted: OD615, 24 h, at 10 µM, active compounds read high. A digest of the protocol:
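Material: engineered DeaD yeast; compound dosing: one dose 10 µM, DMSO 0.25% final; measure: yeast growth inhibition indicated by reduced 24 h OD615; detection: OD615 turbidity read; incubation: cells pre-grown 4 h, then 24 h compound exposure, 30 °C humidified; medium: permissive synthetic complete medium with raffinose and galactose carbon sources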

The nature of experiment [2]: S. cerevisiae growth inhibition in restrictive medium, OD615, pilot screen, restrictive growth control, yeast lifespan reduction project (AID 706;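 active = growth inhibition above a set limit, 3 SD over mean compound inhibition, in both replicates, cut at about 43% in these data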;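 also: modified DeaD lifespan yeast strain shifted to restrictive glucose medium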). The conditions noted are these: OD615, 48 h, at 10 µM, active compounds read high. In short, it runs like this: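 material = engineered S. cerevisiae DeaD strain | medium = glucose-based CSMM-D restrictive medium | times = 4 h pre-incubation, 48 h exposure at 30 °C | technique = OD615 absorbance reading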

Experiment [3] in a line: doxorubicin toxicity protection in MRP-1 cells – H69AR cells, CellTiter-Glo, duplicate, MRP-1 activator project, pilot screen (AID 807).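 Also: compound pretreatment 18-22 h then 72 h combined with doxorubicin; 0% = doxorubicin alone and 100% = vehicle without doxorubicin.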 The conditions noted are these: H69AR viability with doxorubicin, CellTiter-Glo luminescence; at 10 µM; active compounds read high. Background: ATP-based viability assays read luminescence as a measure of living cells.
A short description of experiment [4]: viability of HCT116 without oncogenic beta-catenin – human colon tumor cells, pilot screen (AID 823;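 active = cell viability at or below a set limit in both duplicate runs, the limit being the all-compound median minus 4 SD, cut at about 23% in these data, passing the limit was not always enough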;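 also: 0% = wells killed by 20 µM Hyamine and 100% = untreated DMSO cell wells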). The conditions noted are these: HCT116 beta-catenin knockout viability, CellTiter-Glo, 60 h; at 10 µM; active compounds read low.
Experiment [5] in a line: viability of PTEN-null HCT116 cells – cell-based, HCT116 clonal line, CellTiter-Glo, pilot screen (AID 824;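 active = viability at or below 27.92% in each of two runs, the all-compound median minus 4 SD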;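 also: 0% = 20 µM Hyamine control and 100% = vehicle cell control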). To be noted: HCT116 PTEN-deleted viability, 60 h, at 10 µM, active compounds read low.
Experiment [6] in a line: RAM pathway blockade in budding yeast – dse1pr::URA3 reporter, 5-FOA selection, pilot screen (AID 869;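 active = inhibition over a set limit, the all-compound mean plus 3 SD, in both replicate runs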;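 also: 0% = DMSO wells with no growth and 100% = 10 µM 1-NA-PP1 with full growth; RAM network block rescues cells from 5-FOA so hits raise OD615 growth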). The conditions noted are these: S. cerevisiae dse1pr::URA3 5-FOA growth, OD615, 2 d; at 10 µM; active compounds read high; strain carries analog-sensitive mutant Cbk1 kinase.
Experiment [7] in a line: RAM signaling pathway blockade in yeast – S. cerevisiae, Pdr1DBD-CYC8 efflux-inhibited sensitized strain, primary screen (AID 1298;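 active = RAM network inhibition above 8.4% in each of two replicates, 3 SD over the compound average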;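 also: 0% = DMSO untreated cells without growth and 100% = 10 µM 1-NA-PP1 full growth; higher means more yeast growth rescued from 5-FOA killing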). The conditions noted are these: S. cerevisiae cbk1-as DSE1-URA3 strain, 5-FOA growth OD615, 2 d; at 50 µM; active compounds read high.

`Brc1ccc(-c2nc(-c3ccccn3)no2)o1`: the growth inhibition in experiment [1] was 0.205%; in experiment [2], 13%. Also, in experiment [3], the viability increase is -4.55%. The viability in experiment [4] is 73.8%; in experiment [5], 67.5%. Moreover, the inhibition in experiment [6] is 2.41%. Besides, in experiment [7], the RAM network inhibition was 2.05%.
Take `CC(=O)n1c2ccccc2c2c1c1ccccc1n2C`: the results for the growth inhibition in experiment [1] and in experiment [2] were 10.6% and 3.17%, respectively. Besides, in experiment [3], the viability increase was -4.83%. Moreover, the results for the viability in experiment [4] and in experiment [5] were 96% and 82.6%, respectively. In addition, the inhibition in experiment [6] is 2.49%. Further, in experiment [7], the RAM network inhibition was 2%.
Regarding `CCOC(=O)c1c(N)sc(C(=O)N2CCCCCC2)c1C`, the growth inhibition is -20.4% in experiment [1] and -21.8% in experiment [2]. The viability increase in experiment [3] was 0.25%. The viability in experiment [4] is 96.7%; in experiment [5] it was 91.2%. The inhibition in experiment [6] was -0.305%. Further, the RAM network inhibition in experiment [7] is -0.21%.
Regarding `CCOCCOC(=O)C1=C(C)N(C)C(=O)NC1c1ccccc1Cl` (stereo unspecified), the growth inhibition in experiment [1] is 1.35%; in experiment [2] it was -7.18%. Further, the viability increase in experiment [3] is -1.78%. Moreover, the results for the viability in experiment [4] and in experiment [5] were 101% and 99.8%, respectively. In addition, the inhibition in experiment [6] is 0.375%. Also, the RAM network inhibition in experiment [7] was 0.57%.
`CCCn1cnc2cc(NCc3ccccn3)ccc21`: the growth inhibition in experiment [1] was -5.07%; in experiment [2], 8.03%. Also, the viability increase in experiment [3] is -2.58%. The figures for the viability in experiment [4] and in experiment [5] were 98.5% and 100%, respectively. The inhibition in experiment [6] is 2.06%. The RAM network inhibition in experiment [7] is -2.3%.
Turning to `Cc1cccc(CCNC(=O)C2CCC(CNc3c(N4CCCC4)c(=O)c3=O)CC2)c1` (stereo unspecified), the growth inhibition is -6.65% in experiment [1] and -3.19% in experiment [2]. Moreover, in experiment [3], the viability increase was -1.92%. In addition, the viability in experiment [4] was 99.4%; in experiment [5], 91.2%. Also, the inhibition in experiment [6] is 1.26%. Besides, the RAM network inhibition in experiment [7] was 4.72%.
In the case of `COc1ccccc1-c1c(C)nn2c(N3CCCCCC3)cc(C)nc12`, the growth inhibition is -5.18% in experiment [1] and -3.49% in experiment [2]. Besides, the viability increase in experiment [3] is -7.77%. Also, the viability in experiment [4] is 6.78% (active); in experiment [5], 7.98% (active). Moreover, the inhibition in experiment [6] is 1.42%. Further, the RAM network inhibition in experiment [7] is -0.76%.
Consider `COc1ccccc1N(C(=O)NCc1ccccc1)C1=NCC(C)S1` (stereo unspecified), for which the growth inhibition is -16% in experiment [1] and -11.9% in experiment [2]. For the same compound, in experiment [3], the viability increase was -3.44%. The results for the viability in experiment [4] and in experiment [5] were 93.4% and 89.2%, respectively. Besides, the inhibition in experiment [6] was 2.22%. Further, in experiment [7], the RAM network inhibition is 7.42%.
For `Cc1cnc(C(=O)OCC(=O)Nc2cc(Cl)cc(Cl)c2)cn1`, the results for the growth inhibition in experiment [1] and in experiment [2] were -14.2% and -9.38%, respectively. The viability increase in experiment [3] is -5.97%. Further, the viability is 96.7% in experiment [4] and 88.5% in experiment [5]. For the same compound, the inhibition in experiment [6] was 1.13%. Besides, in experiment [7], the RAM network inhibition is 5.88%.
As for `O=C(CCc1ccccc1)Nc1ccc(NC(=O)c2ccco2)cc1`, the growth inhibition in experiment [1] was -5.04%; in experiment [2], 0.64%. For the same compound, the viability increase in experiment [3] is -1.63%. Moreover, the viability in experiment [4] was 103%; in experiment [5] it was 93.7%. Moreover, the inhibition in experiment [6] is 1.44%. In addition, in experiment [7], the RAM network inhibition is 2.56%.
Consider `CC(C)(C)c1ccc(NC(=O)NCc2ccco2)cc1`, for which the growth inhibition was -8.65% in experiment [1] and 2.62% in experiment [2]. The viability increase in experiment [3] is -5%. Besides, the viability in experiment [4] was 63.8%; in experiment [5], 64.5%. The inhibition in experiment [6] is 1.23%. The RAM network inhibition in experiment [7] was -0.31%.
Turning to `COCc1cc(C)nc2sc3c(=O)n(Cc4ccco4)nnc3c12`, the growth inhibition was -8.08% in experiment [1] and -13.3% in experiment [2]. Also, the viability increase in experiment [3] is -1.93%. For the same compound, the viability in experiment [4] was 100%; in experiment [5], 90.7%. In experiment [6], the inhibition is 4.2%. Further, in experiment [7], the RAM network inhibition was 4.8%.
Consider `Cn1c(=O)c2c(nc(Sc3ncccn3)n2Cc2ccc(Cl)cc2)n(C)c1=O`, for which the growth inhibition was -0.82% in experiment [1] and 1.5% in experiment [2]. Further, the viability increase in experiment [3] is -2.38%. The figures for the viability in experiment [4] and in experiment [5] were 82.4% and 71.1%, respectively. Also, the inhibition in experiment [6] was 1.8%. For the same compound, the RAM network inhibition in experiment [7] is 0.26%.
Consider `CCCN1C(=O)c2cc(C(=O)NCCc3cccc(C)c3)ccc2C1O` (stereo unspecified), for which the growth inhibition in experiment [1] is -2.76%; in experiment [2] it was 1.97%. The viability increase in experiment [3] is -3.1%. Besides, the viability in experiment [4] and in experiment [5] was 104% throughout. Further, the inhibition in experiment [6] was 0.08%. The RAM network inhibition in experiment [7] was 1.65%.
On to `CCOC(=O)C1=C(SCC(=O)Nc2ccccc2)NC(=O)C(C#N)C12CCCCC2` (stereo unspecified), for which the growth inhibition is -8.66% in experiment [1] and -7.72% in experiment [2]. For the same compound, the viability increase in experiment [3] was -2.95%. Moreover, the values for the viability in experiment [4] and in experiment [5] were 85.1% and 91.5%, respectively. In experiment [6], the inhibition is 1.71%. Further, the RAM network inhibition in experiment [7] was 2.44%.
Regarding `CCOc1cccc(C2c3c(oc4cc(C)c(C)cc4c3=O)C(=O)N2CCCN(C)C)c1` (stereo unspecified), the growth inhibition in experiment [1] is 1.31%; in experiment [2], -0.895%. Further, in experiment [3], the viability increase is -3.58%. The viability in experiment [4] is 92.9%; in experiment [5], 85.9%. In addition, the inhibition in experiment [6] is 1.8%. In experiment [7], the RAM network inhibition is 2.55%.
Turning to `CC1CCN(S(=O)(=O)N2CCC(C(=O)N3CCC(N(C)CC4CCCO4)CC3)CC2)CC1` (stereo unspecified), the growth inhibition in experiment [1] was -0.85%; in experiment [2], -5.09%. Further, the viability increase in experiment [3] is -1.16%. Also, the viability was 90.6% in experiment [4] and 95.3% in experiment [5]. In addition, the inhibition in experiment [6] is 2.09%. Also, in experiment [7], the RAM network inhibition was 0.73%.
For the compound `CN(CCCNC(=O)Cn1cc2c(n1)CCCC2)C1CCCCC1`, the growth inhibition is -2.1% in experiment [1] and -0.155% in experiment [2]. Also, the viability increase in experiment [3] is -3.43%. Further, the viability is 99.2% in experiment [4] and 90.2% in experiment [5]. Also, in experiment [6], the inhibition is -1.29%. Also, the RAM network inhibition in experiment [7] is 1.23%.

A word on the viability: it is a read-out of living cells in per cent, often relative to untreated cells. A word on the inhibition: it is the change of the read-out against control, counted positive when it falls.
